The source made the active and inactive calls. The calls are words filed in the database; no cut-off is given here.
Key:
[1] = Cytotoxicity against human 293T cells assessed as growth inhibition at 10 uM after 72 hrs by SRB assay relative to control; type: cell-based; conditions: HEK-293T cells, read-out: GI
Outline: (§1)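 SRB single-dose screen at 10 μM on 293T, A549, Hela and MCF-7 cells. Results reported as percent inhibitory ratio (mean ± SD).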

[2] = tested on: A549; test: Cytotoxicity against human A549 cells assessed as growth inhibition at 10 uM after 72 hrs by SRB assay relative to control; type: functional; conditions: A549, 72 h, read-out: GI; outline: as §1
[3] = tested on: HeLa; test: Cytotoxicity against human HeLa cells after 72 hrs by SRB assay; type: functional, cell-based
Outline: (§2)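 SRB assay on 293T, A549, Hela and MCF-7 cells, with cisplatin as reference control. IC50 calculated for each compound from triplicate assays.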

[4] = tested on: MCF7; test: Cytotoxicity against human MCF7 cells after 72 hrs by SRB assay; type: functional, cell-based; conditions: MCF7, 72 h; outline: as §2
[5] = tested on: HeLa; test: Induction of apoptosis in human HeLa cells after 24 hrs by Annexin-V-FITC/propidium iodide staining based flow cytometry; type: functional, cell-based
Outline: (§3)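 Hela cells seeded at 10^6 per well and stabilized 24 h at 37 °C, 5% CO2. Then treated 24 h at 2.5, 5.0 or 7.5 μM, DMSO negative control. Cells washed in cold PBS, resuspended at 1×10^6 cells/mL in cold binding buffer, stained with annexin V-FITC then PI for 15 min in dark, analysed by flow cytometry.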

[6] = tested on: HeLa; test: Induction of apoptosis in human HeLa cells assessed as nuclear condensation at 7.5 uM after 48 hrs by Hoechst 33342 staining based fluorescence microscopic method; type: functional, cell-based
Outline: (§4)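 Hela cells seeded at 10^6 per well on cover slips and incubated 16 h. Then exposed 48 h at 2.5, 5.0 or 7.5 μM, DMSO negative control. Cells fixed in 4% paraformaldehyde for 15 min, washed in PBS, stained with Hoechst 33342 for 10 min. Nuclear morphology viewed by fluorescence microscopy, ex 350 nm / em 460 nm.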

[7] = tested on: HeLa; test: Induction of apoptosis in human HeLa cells assessed as apoptotic body formation at 7.5 uM after 48 hrs by Hoechst 33342 staining based fluorescence microscopic method; type: functional, cell-based; outline: as §4
[8] = tested on: HeLa; test: Induction of apoptosis in human HeLa cells after 48 hrs by Hoechst 33342 staining based fluorescence microscopic method; type: functional, cell-based; outline: as §4
[9] = tested on: HeLa; test: Induction of apoptosis in human HeLa cells assessed as gated cells at necrotic stage at 2.5 uM after 24 hrs by Annexin-V-FITC/propidium iodide staining based flow cytometry (reference value: 0.05%); type: functional; outline: as §3
[10] = tested on: HeLa; test: Induction of apoptosis in human HeLa cells assessed as total cells at necrotic stage at 2.5 uM after 24 hrs by Annexin-V-FITC/propidium iodide staining based flow cytometry (reference value: 0.05%); type: functional; outline: as §3
[11] = tested on: HeLa; test: Induction of apoptosis in human HeLa cells assessed as total cells at early apoptotic stage at 2.5 uM after 24 hrs by Annexin-V-FITC/propidium iodide staining based flow cytometry (reference value: 0.04%); type: functional; outline: as §3
[12] = tested on: HeLa; test: Induction of apoptosis in human HeLa cells assessed as total cells at late apoptotic stage at 5 uM after 24 hrs by Annexin-V-FITC/propidium iodide staining based flow cytometry (reference value: 0.03%); type: functional; outline: as §3
[13] = tested on: HeLa; test: Cell cycle arrest in human HeLa cells assessed as accumulation at G1 phase at 2.5 uM after 24 hrs by propidium iodide staining based flow cytometry (reference value: 56.72%); type: functional
[14] = tested on: HeLa; test: Cell cycle arrest in human HeLa cells assessed as accumulation at S phase at 5 uM after 24 hrs by propidium iodide staining based flow cytometry (reference value: 18.92%); type: functional
[15] = tested on: HeLa; test: Cell cycle arrest in human HeLa cells assessed as accumulation at G1 phase at 5 uM after 24 hrs by propidium iodide staining based flow cytometry (reference value: 56.72%); type: functional
[16] = tested on: HeLa; test: Cell cycle arrest in human HeLa cells assessed as accumulation at G1 phase at 7.5 uM after 24 hrs by propidium iodide staining based flow cytometry (reference value: 56.72%); type: functional
[17] = tested on: HeLa; test: Cell cycle arrest in human HeLa cells assessed as accumulation at S phase after 24 hrs by propidium iodide staining based flow cytometry; type: functional

Work on `CCNCc1cn(-c2ccccc2)nc1C1=CC[C@H]2[C@@H]3CC=C4C[C@@H](O)CC[C@]4(C)[C@H]3CC[C@]12C` yielded an inhibition at 72 h, 10 µM [1] of 94.2%, an inhibition of growth at 10 µM [2] of 91.3% and an IC50 [3] of 530 nM. For the same molecule, the IC50 [4] was 2530 nM, the Activity [5] was “Dose-dependent effect” and the Activity [6] was “Active”. For the same molecule, the Activity [7] was “Active”, the Activity [8] was “Dose-dependent effect” and the Activity [9] was 1.31%. For the same molecule, the Activity [10] was 1.28%, the Activity [11] was 0.58% and the Activity [12] was 0.31%. For the same molecule, the Activity [13] was 51.99%, the Activity [14] was 24.34% and the Activity [15] was 53.13%. The Activity [16] was 49.92% and the Activity [17] was “Dose-dependent effect”.

From ChEMBL document CHEMBL4049388, “Facile and efficient access to Androsten-17-(1',3',4')-pyrazoles and Androst-17β-(1',3',4')-pyrazoles via Vilsmeier reagents, and their antiproliferative activity evaluation in vitro” (Eur J Med Chem, 2017)
